Data as given in ChEMBL document CHEMBL4152184, “NB 06: From a simple lysosomotropic aSMase inhibitor to tools for elucidating the role of lysosomes in signaling apoptosis and LPS-induced inflammation” (Eur J Med Chem, 2018).
Activity calls are given as the source filed them. The rule behind the calls is not given here.

What was measured:
[1] = tested on: PBMC; assay: Inhibition of mmLDL-stimulated apoptosis in human PBMC assessed as apoptotic cells at 2 uM preincubated for 30 mins followed by mmLDL stimulation measured after 4 hrs by YO-PRO-1/Hoechst 33342 staining based assay (reference value: 100%); format: functional; set-up: scale not given: the % may be the effect or the level left
In short: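 PBMC pre-incubated 30 min with 2 μM compound, then stimulated with mmLDL (27 μg/mL; line 5) or TNFalpha (3 ng/mL; line 1) for 4 h. Apoptotic cells stained with YO-PRO-1 and all cells with Hoechst 33342. Each plate had control, stimulus, compound alone and compound plus stimulus; n = 3. Values are on a 0% (untreated control, corrected for spontaneous apoptosis) to 100% (stimulus alone) scale; means ± SE.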

[2] = molecular target: T1, Sphingomyelin phosphodiesterase (Homo sapiens) (UniProt P17405); assay: Inhibition of mmLDL-stimulated acid sphingomyelinase in human PBMC lysates at 100 uM preincubated for 30 mins followed by mmLDL stimulation measured after 4 hrs by YO-PRO-1/Hoechst 33342 staining based assay
T1 sequence (whole entry): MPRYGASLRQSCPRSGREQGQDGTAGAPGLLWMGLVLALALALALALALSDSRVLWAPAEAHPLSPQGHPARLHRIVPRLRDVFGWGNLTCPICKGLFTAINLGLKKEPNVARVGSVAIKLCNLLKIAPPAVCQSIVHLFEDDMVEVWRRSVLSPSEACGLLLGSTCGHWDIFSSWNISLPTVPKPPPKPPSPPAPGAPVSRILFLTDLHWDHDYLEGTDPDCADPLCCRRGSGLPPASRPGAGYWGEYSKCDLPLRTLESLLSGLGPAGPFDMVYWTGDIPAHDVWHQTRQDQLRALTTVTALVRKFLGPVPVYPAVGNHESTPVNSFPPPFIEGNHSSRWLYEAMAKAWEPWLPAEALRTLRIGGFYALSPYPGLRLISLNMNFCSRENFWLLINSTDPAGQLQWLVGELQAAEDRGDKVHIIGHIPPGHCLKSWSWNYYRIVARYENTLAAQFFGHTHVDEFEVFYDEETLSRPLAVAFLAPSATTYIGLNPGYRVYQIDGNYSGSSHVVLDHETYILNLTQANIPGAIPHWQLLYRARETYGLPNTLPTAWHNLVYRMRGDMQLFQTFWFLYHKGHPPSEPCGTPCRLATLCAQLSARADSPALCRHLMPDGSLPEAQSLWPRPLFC

[3] = molecular target: T2, Acid ceramidase (Homo sapiens) (UniProt Q13510); assay: Inhibition of TNFalpha-stimulated acid ceramidase in human PBMC assessed as ratio of C16-ceramide/lipid phosphate level at 10 uM preincubated for 30 mins followed by TNFalpha stimulation measured after 4 hrs by HPLC method (reference value: 0.49); format: cell-based
T2 sequence (whole entry): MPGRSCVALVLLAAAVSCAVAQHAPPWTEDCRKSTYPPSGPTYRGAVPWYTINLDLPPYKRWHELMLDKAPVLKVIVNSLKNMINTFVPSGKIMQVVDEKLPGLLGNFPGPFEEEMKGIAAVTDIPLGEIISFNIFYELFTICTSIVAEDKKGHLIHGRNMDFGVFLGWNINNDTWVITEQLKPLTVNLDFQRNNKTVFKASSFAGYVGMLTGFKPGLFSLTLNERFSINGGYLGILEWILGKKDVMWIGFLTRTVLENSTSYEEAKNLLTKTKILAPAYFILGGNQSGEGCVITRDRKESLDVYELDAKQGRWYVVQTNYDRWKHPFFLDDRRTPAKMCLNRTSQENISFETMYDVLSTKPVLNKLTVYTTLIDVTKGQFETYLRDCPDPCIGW
In short: (§1)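 Human macrophages from primary culture were preincubated 30 min with 10 µM compound. They were then stimulated 4 h with mmLDL (54 µg/mL), TNFalpha (3 ng/mL) or exogenous C6-ceramide (10 µM), or left unstimulated. Individual ceramide species (C16 and C24:1) were quantified in the cell lipid extracts.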

[4] = molecular target: T2, Acid ceramidase (Homo sapiens); assay: Inhibition of acid ceramidase in human PBMC assessed as ratio of C24:1-ceramide/lipid phosphate level at 10 uM incubated for 30 mins measured after 4 hrs by HPLC method; format: cell-based; in short: as §1
[5] = tested on: MONO-MAC-6; assay: Downregulation of CXCL3 mRNA expression level in human MONO-MAC-6 cells at 5 uM incubated for 30 mins measured after 4 hrs by oligonucleotide array hybridization assay relative to control; format: functional
In short: (§2)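 Total RNA was isolated, transcribed and labeled with DY-647 dye, then co-hybridized with DY-548-labeled cDNA from untreated cells on an inflammation oligonucleotide chip (780 gene probes). Differential expression >1.5 was taken as significant.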

[6] = tested on: MONO-MAC-6; assay: Upregulation of CXCL3 mRNA expression level in LPS-stimulated human MONO-MAC-6 cells at 5 uM preincubated for 30 mins followed by LPS stimulation measured after 6 hrs by oligonucleotide array hybridization assay (reference value: 5.74); format: functional
[7] = tested on: MONO-MAC-6; assay: Downregulation of CCL20 mRNA expression level in human MONO-MAC-6 cells at 5 uM incubated for 30 mins measured after 2 hrs by oligonucleotide array hybridization assay relative to control; format: functional; in short: as §2
[8] = tested on: MONO-MAC-6; assay: Downregulation of CCL20 mRNA expression level in LPS-stimulated human MONO-MAC-6 cells at 5 uM preincubated for 30 mins followed by LPS stimulation measured after 6 hrs by oligonucleotide array hybridization assay (reference value: 5.78); format: functional; in short: as §2
[9] = tested on: MONO-MAC-6; assay: Downregulation of PTX3 mRNA expression level in human MONO-MAC-6 cells at 5 uM incubated for 30 mins measured after 1 hr by oligonucleotide array hybridization assay relative to control; format: functional; in short: as §2
[10] = tested on: MONO-MAC-6; assay: Downregulation of CXCL2 mRNA expression level in human MONO-MAC-6 cells at 5 uM incubated for 30 mins measured after 1 hr by oligonucleotide array hybridization assay relative to control; format: functional; in short: as §2
[11] = tested on: MONO-MAC-6; assay: Downregulation of CXCL2 mRNA expression level in LPS-stimulated human MONO-MAC-6 cells at 5 uM preincubated for 30 mins followed by LPS stimulation measured after 6 hrs by oligonucleotide array hybridization assay (reference value: 9.41); format: functional; in short: as §2
[12] = tested on: MONO-MAC-6; assay: Downregulation of PTGS2 mRNA expression level in human MONO-MAC-6 cells at 5 uM incubated for 30 mins measured after 1 hr by oligonucleotide array hybridization assay relative to control; format: functional; in short: as §2
[13] = tested on: MONO-MAC-6; assay: Upregulation of ICAM1 mRNA expression level in LPS-stimulated human MONO-MAC-6 cells at 5 uM preincubated for 30 mins followed by LPS stimulation measured after 1 hr by oligonucleotide array hybridization assay (reference value: 1.17); format: functional
[14] = tested on: MONO-MAC-6; assay: Upregulation of CXCL2 mRNA expression level in LPS-stimulated human MONO-MAC-6 cells at 5 uM preincubated for 30 mins followed by LPS stimulation measured after 1 hr by qRT-PCR method (reference value: 1.29); format: functional
[15] = tested on: MONO-MAC-6; assay: Downregulation of TNFalpha mRNA expression level in human MONO-MAC-6 cells at 5 uM incubated for 30 mins measured after 1 hr by qRT-PCR method relative to control; format: functional
[16] = molecular target: T3, Sphingomyelin phosphodiesterase (Homo sapiens, UniProt P17405); assay: Inhibition of mmLDL-stimulated acid sphingomyelinase in human PBMC lysates using BODIPY FL C5-sphingomyelin as substrate preincubated for 30 mins followed by mmLDL stimulation measured after 2 hrs by HPLC method
T3 sequence (P17405 whole entry): T1 sequence (whole entry)

Compound: COc1ccc(CCN(C)CCCn2c3ccccc3c3ccccc32)cc1
- Activity [1]: 33 - 49%
- inhibition [2]: Active
- Ratio [3]: 0.16
- Ratio [4]: 8.71
- fold change (FC) [5]: 1.21
- fold change (FC) [6]: 1.15
- fold change (FC) [7]: 1
- fold change (FC) [8]: 1.07
- fold change (FC) [9]: 1.48
- fold change (FC) [10]: 1.12
- fold change (FC) [11]: 1.01
- fold change (FC) [12]: 1.1
- fold change (FC) [13]: 1.11
- fold change (FC) [14]: 1.08
- fold change (FC) [15]: 1.83
- IC50 [16]: 13 to 17 µM
